Laboratory results: paper PMC6585766 (Clinical Pharmacology in Drug Development, 2018)
“Also recorded” adds a separate entry of the source. Where two headings read alike, the source gives them in different places.

Tests used:
[1] = patients with relapsed and refractory multiple myeloma; cited from earlier work
[2] = cited from earlier work
[3] = format: in vivo, human; settings: for AUC / AUC(0-inf) / Cmax / half-life / Tmax: human, plasma, po, 4 mg; for AUC / AUC(0-inf) / Cmax / Tmax / CL/F / AUC0‐t, Ratio (%) of Geometric Mean (Impaired vs Healthy) / AUC, Ratio (%) of Geometric Mean (Impaired vs Healthy) / Cmax, Ratio (%) of Geometric Mean (Impaired vs Healthy) / tmax, Median Difference (Impaired– Healthy): single oral 4-mg dose; for AUC(0-inf): AUC (time 0 extrapolated to infinity); for half-life: t1/2, single oral 4-mg dose; for AUC0‐t, Ratio (%) of Geometric Mean (Impaired vs Healthy) / AUC, Ratio (%) of Geometric Mean (Impaired vs Healthy) / Cmax, Ratio (%) of Geometric Mean (Impaired vs Healthy): ANOVA; for tmax, Median Difference (Impaired– Healthy): nonparametric method
How it was run: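 Male subjects (8 per group: healthy, mild, moderate, severe hepatic impairment) received a single oral 4-mg dose. Water was withheld from 60 min pre-dose to 2 h post-dose, food until at least 4 h post-dose, and CYP1A2/CYP3A modulators from 14 days prior. Plasma was sampled pre-dose to 48 h and assayed by validated LC-MS/MS. Noncompartmental parameters used actual sampling times. ANOVA (group as fixed effect) gave geometric mean ratios with 90% CI versus matched healthy subjects.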

[4] = heavy smokers (approximately 25 cigarettes per day); ref data on file; cited from earlier work
[5] = fed vs fasted; ref data on file; cited from earlier work
[6] = human, cited from earlier work
Safety assessment = format: in vivo, human; settings: single oral 4-mg dose
How it was run: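 Open-label, multicentre study in male subjects (healthy, mild, moderate or severe hepatic impairment) given a single oral 4-mg dose. Adverse events were recorded from consent through a follow-up telephone call 7 ± 1 days after dosing, plus any reported within 28 days. Physical exams, vital signs, 12-lead ECGs and clinical laboratory tests were also done. TEAEs were tabulated by system organ class and preferred term, each subject counted once per event.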

[7] = administered during the period of organogenesis; no reference given; cited from earlier work
[8] = group 1 healthy subjects, n = 8, arithmetic mean (SD)
[9] = group 2 severe hepatic impairment, n = 8, arithmetic mean (SD)
[10] = group 3 moderate hepatic impairment, n = 8, arithmetic mean (SD)
[11] = group 4 mild hepatic impairment, n = 8, arithmetic mean (SD)
[12] = severe hepatic impairment group, 1 subject

Nc1cccc2c1C(=O)N(C1CCC(=O)NC1=O)C2=O (centres unmarked) [Pomalidomide]
nonrenal routes as share of pomalidomide total body clearance [1]: approximately 70% | effect on exposure of pomalidomide ([2]; co‐administration of a strong CYP1A2 inhibitor in the presence of a strong CYP3A inhibitor): approximately doubled | effect on exposure to pomalidomide ([2]; co‐administration of a strong CYP3A inhibitor or inducer or a P‐glycoprotein inhibitor): no clinically relevant effect | AUC ([3]; AUC0‐t, Geometric Mean, healthy, N = 8): 481 ng·h/mL | AUC ([3]; AUC0‐t, Geometric Mean, mild hepatic impairment, N = 8): 693 ng·h/mL | AUC ([3]; AUC0‐t, Geometric Mean, moderate hepatic impairment, N = 8): 725 ng·h/mL | AUC ([3]; AUC0‐t, Geometric Mean, severe hepatic impairment, N = 8): 762 ng·h/mL | AUC ([3]; AUC0‐t, group 1 healthy subjects, n = 8, arithmetic mean (SD)): 493 ng·h/mL | AUC ([3]; AUC0‐t, group 2 severe hepatic impairment, n = 8, arithmetic mean (SD)): 822 ng·h/mL | AUC ([3]; AUC0‐t, group 3 moderate hepatic impairment, n = 8, arithmetic mean (SD)): 764 ng·h/mL | AUC ([3]; AUC0‐t, group 4 mild hepatic impairment, n = 8, arithmetic mean (SD)): 728 ng·h/mL | AUC(0-inf) [3, 8]: 498 ng·h/mL | AUC(0-inf) [3, 9]: 908 ng·h/mL | AUC(0-inf) [3, 10]: 810 ng·h/mL | AUC(0-inf) [3, 11]: 787 ng·h/mL | AUC ([3]; AUC, Geometric Mean, healthy, N = 8): 486 ng·h/mL | AUC ([3]; AUC, Geometric Mean, mild hepatic impairment, N = 8): 734 ng·h/mL | AUC ([3]; AUC, Geometric Mean, moderate hepatic impairment, N = 8): 764 ng·h/mL | AUC ([3]; AUC, Geometric Mean, severe hepatic impairment, N = 8): 833 ng·h/mL | Cmax ([3]; Geometric Mean, healthy, N = 8): 59.2 ng/mL | Cmax ([3]; Geometric Mean, mild hepatic impairment, N = 8): 55.8 ng/mL | Cmax ([3]; Geometric Mean, moderate hepatic impairment, N = 8): 56.2 ng/mL | Cmax ([3]; Geometric Mean, severe hepatic impairment, N = 8): 44.9 ng/mL | Cmax [3, 9]: 49.1 ng/mL | Cmax [3, 11]: 56.2 ng/mL | half-life [3, 9]: 12.7 h | half-life [3, 10]: 10.1 h | half-life [3, 11]: 10.3 h | Tmax ([3]; Geometric Mean, healthy, N = 8, Table 4): 1.5 h | Tmax ([3]; Geometric Mean, mild hepatic impairment, N = 8, Table 4): 2.25 h | Tmax ([3]; Geometric Mean, moderate hepatic impairment, N = 8, Table 4): 2.38 h | Tmax ([3]; Geometric Mean, severe hepatic impairment, N = 8, Table 4): 2.5 h | Tmax ([3]; group 1 healthy subjects, n = 8, median (min, max)): 1.5 h | Tmax ([3]; group 2 severe hepatic impairment, n = 8, median (min, max)): 2.5 h | Tmax ([3]; group 3 moderate hepatic impairment, n = 8, median (min, max)): 2.25 h | Tmax ([3]; group 4 mild hepatic impairment, n = 8, median (min, max)): 2 h | increase of pomalidomide exposure ([3]; mild hepatic impairment vs healthy): approximately 50% | increase of pomalidomide exposure ([3]; moderate hepatic impairment vs healthy): approximately 60% | increase of pomalidomide exposure ([3]; severe hepatic impairment vs healthy): approximately 70% | CL/F [3, 8]: 8.4 (1.9) L/h | CL/F [3, 9]: 5.4 (3.3) L/h | CL/F [3, 10]: 5.6 (2.6) L/h | CL/F [3, 11]: 5.8 (2.2) L/h | AUC0‐t, Ratio (%) of Geometric Mean (Impaired vs Healthy) ([3]; mild vs healthy): 143.9% | AUC, Ratio (%) of Geometric Mean (Impaired vs Healthy) ([3]; mild vs healthy): 151.2% | Cmax, Ratio (%) of Geometric Mean (Impaired vs Healthy) ([3]; mild vs healthy): 94.2% | tmax, Median Difference (Impaired– Healthy) ([3]; mild vs healthy): 1.0 h | AUC0‐t, Ratio (%) of Geometric Mean (Impaired vs Healthy) ([3]; moderate vs healthy): 150.6% | AUC, Ratio (%) of Geometric Mean (Impaired vs Healthy) ([3]; moderate vs healthy): 157.5% | Cmax, Ratio (%) of Geometric Mean (Impaired vs Healthy) ([3]; moderate vs healthy): 94.8% | tmax, Median Difference (Impaired– Healthy) ([3]; moderate vs healthy): 1.0 h | AUC0‐t, Ratio (%) of Geometric Mean (Impaired vs Healthy) ([3]; severe vs healthy): 158.4% | AUC, Ratio (%) of Geometric Mean (Impaired vs Healthy) ([3]; severe vs healthy): 171.5% | Cmax, Ratio (%) of Geometric Mean (Impaired vs Healthy) ([3]; severe vs healthy): 75.8% | tmax, Median Difference (Impaired– Healthy) ([3]; severe vs healthy): 0.75 h | AUC lower in heavy smokers than in nonsmokers [4]: 30% | Cmax higher in heavy smokers than in nonsmokers [4]: 14.4% | decrease of AUC by food [5]: 8% | clearance pathway: CYP–mediated hydroxylation with subsequent glucuronidation [6]: 43 % of the dose | unchanged pomalidomide in urine [6]: 2.2 % of the dose | total [14C]‐radioactivity recovered in feces ([6]; oral): 15.5% | total [14C]‐radioactivity recovered in urine ([6]; oral): 72.8% | recovery of total [14C]‐radioactivity ([6]; oral, urine plus feces): approximately 88 % of the administered dose | unchanged pomalidomide in feces ([6]; samples collected during the 96‐hour postdose period): 7.7 % of the dose | clearance pathway: excretion of unchanged drug ([6]; share of the dose): 10% | clearance pathway: glutarimide ring hydrolysis ([6]; share of the dose): 25% | total number of TEAEs (Safety assessment; all 32 subjects): 8 | clinically significant clinical laboratory, vital sign, or ECG results (Safety assessment; all subjects): No subject had a clinical laboratory, vital sign, or ECG result that was considered clinically significant or reported as a TEAE | deaths, SAEs, TEAEs leading to discontinuation (Safety assessment; all subjects): No deaths, SAEs, or TEAEs leading to discontinuation were reported; also recorded: No deaths or other SAEs were reported and no subjects were discontinued; also recorded: no deaths and no subject discontinued due to a TEAE | severity of TEAEs (Safety assessment; all subjects): All TEAEs were mild in severity except for 1 subject in the moderate hepatic impairment group with the moderate TEAE of bronchitis | TEAEs reported (Safety assessment; healthy subjects): No TEAEs | safety and tolerability (Safety assessment; healthy subjects and subjects with severe, moderate, or mild hepatic impairment): safe and well tolerated | subjects reporting at least 1 TEAE related to pomalidomide (Safety assessment; mild hepatic impairment group, 2 subjects): 25.0% | subjects reporting TEAEs (Safety assessment; mild hepatic impairment group, 4 subjects): 50.0% | subjects reporting TEAEs (Safety assessment; moderate hepatic impairment group, 1 subject): 12.5% | subjects reporting at least 1 TEAE related to pomalidomide (Safety assessment; overall, 3 subjects (diarrhea, nausea, headache, flushing)): 9.4% | subjects reporting TEAEs (Safety assessment; overall, 6 of 32 subjects): 18.8% | subjects reporting TEAEs (Safety assessment; [12]): 12.5% | subjects reporting at least 1 TEAE related to pomalidomide (Safety assessment; [12]): 12.5% | teratogenicity [7]: teratogenic
